# Screens as filed in PubChem BioAssay.
# PolyA inhibitor: polyadenylation inhibitors in yeast reporter cells, primary screen, luminescence, S. cerevisiae. S. cerevisiae SKY197-pL101 polyadenylation reporter, beta-gal luminescence; efflux-impaired pdr1/pdr3 knockout yeast; score 100 = 6 SD above DMSO. AID 1875, 2009. activity score, % at 12 µM. hit rate 0.02% among 300,000;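 active = lowest replicate activity score at least 50, where 100 means six control SD above control mean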;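 also: yeast exposed to compound for 9 h at 30 °C; higher score means more reporter readthrough which indicates perturbed polyadenylation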
# AHR act: AHR activators, primary screen, cell-based, luminescence, luciferase reporter, human. Aryl hydrocarbon receptor (Homo sapiens), P35869. AHR-responsive luciferase reporter cells. activation, % at 5 µM. hit rate 2.5% among 320,000; in the data active = activation above about 47%
# APOBEC3G inh: APOBEC3G DNA deaminase inhibitors, primary screen, biochemical, fluorescence, single-stranded DNA substrate, uHTS; inhibition, % at 20 µM; recombinant A3G, ssDNA deamination FAM/TAMRA fluorescence; DNA dC->dU-editing enzyme APOBEC-3G (Homo sapiens), Q9HC16; hit rate 0.28% among 330,000;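 active = inhibition of at least 40% at 20 µM, with no more than 30% in the related APOBEC3A deaminase screen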
# Arr AP2 block: inhibitors of beta-arrestin/AP2 binding, primary screen, biochemical, GPCR trafficking, flow cytometry | FITC-arrestin peptide / GST-AP2 beads; AP2 beta2 appendage carries R879A mutation | AID 504490, 2011 | hit rate 0.31% among 340,000 | inhibition, % at 10 µM;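 active = inhibition above a set limit, near 3 SD of compounds lacking own fluorescence, cut at about 54% in these data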
#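 Assay system: GST-AP2 R879A bound to glutathione beads, E. coli-expressed; Medium: PBS with 0.05% Tween 20 and 0.1% BSA; Also added: fluorescein-tagged arrestin peptide at 50 nM final; Timing: 12 min plus 1 h, RT; Measured by: flow cytometry, FL1 (488/535 nm); Evaluation: percent drop in bead-associated FITC signal.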
# A3A deaminase: APOBEC3A ssDNA deaminase inhibitors, primary screen, selectivity assay for APOBEC3G inhibitor project, biochemical, FAM/TAMRA oligo cleavage fluorescence; DNA dC->dU-editing enzyme APOBEC-3A (Homo sapiens), P31941; recombinant A3A, FAM/TAMRA ssDNA deamination fluorescence; inhibition, % at 20 µM; hit rate 0.41% among 330,000; AID 493011, 2011;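 active = at least 40% inhibition at 20 µM here, with at most 30% in a related deaminase screen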
# Target sequence (P31941 whole entry, looked up): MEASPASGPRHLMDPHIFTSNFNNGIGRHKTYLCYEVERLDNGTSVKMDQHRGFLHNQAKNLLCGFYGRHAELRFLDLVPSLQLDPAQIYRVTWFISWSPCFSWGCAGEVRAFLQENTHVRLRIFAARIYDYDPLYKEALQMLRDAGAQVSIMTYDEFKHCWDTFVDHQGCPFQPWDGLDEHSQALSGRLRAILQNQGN
# UCH37 DUB inh: inhibitors of human UCH37 deubiquitinase, primary screen, biochemical, Ub-AMC cleavage, fluorescence; Ubiquitin carboxyl-terminal hydrolase isozyme L5 (Homo sapiens), Q9Y5K5; purified proteasome/UCH37; inhibition, % (no concentration beside the values); hit rate 0.33% among 330,000; AID 588478, 2011;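 active = mean inhibition over replicate wells above about 20%, limit read from the data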
# Target sequence (Q9Y5K5 whole entry, looked up): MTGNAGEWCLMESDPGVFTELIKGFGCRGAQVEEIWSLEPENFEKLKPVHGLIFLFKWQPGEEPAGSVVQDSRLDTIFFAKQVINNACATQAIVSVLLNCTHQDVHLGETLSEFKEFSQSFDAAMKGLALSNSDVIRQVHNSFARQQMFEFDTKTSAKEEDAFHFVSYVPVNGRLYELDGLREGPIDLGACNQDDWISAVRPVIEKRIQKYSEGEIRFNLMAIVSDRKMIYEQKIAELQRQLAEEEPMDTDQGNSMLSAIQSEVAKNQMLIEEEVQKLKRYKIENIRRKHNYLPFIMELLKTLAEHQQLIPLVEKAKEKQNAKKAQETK
#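 Material: human UCH37 enzyme supplied as purified proteasome complex. Measure: % inhibition of Ub-AMC cleavage fluorescence. Medium: pH 7.4 Tris-HCl (50 mM) with ovalbumin, ATP-MgCl2, DTT. Times: 30 min preincubation with enzyme, 25 min cleavage at room temperature. Detection: AMC fluorescence intensity at 355/460 nm.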
# A3G conf: APOBEC3G deaminase inhibitor retest, confirmation, biochemical, fluorescence, single-stranded DNA substrate, single concentration. inhibition, % at 20 µM. shares compounds with APOBEC3G inh. recombinant A3G ssDNA deaminase, UDG/FAM-TAMRA fluorescence. AID 493152, 2011. hit rate 72% among 890;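 active = inhibition reaching a set limit in any replicate at 20 µM, the limit being 80% of the first screen's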
# UDG A3G counter: E. coli UDG inhibitors, confirmation, counter-screen for APOBEC3G inhibitor project, biochemical, single concentration, fluorescence, FAM/TAMRA oligo; shares compounds with APOBEC3G inh; UDG counterscreen; inhibition, % at 20 µM; 710 tested, under 10 active; AID 504715, 2011;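 active = compounds giving 40% or more inhibition at 20 µM in any one of the three replicates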;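 also: inhibitors lower the FAM signal released by uracil excision and alkaline cleavage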
# Hits are given with their value; 0 = inactive; ? = inconclusive; - = no result shown. Hits are enriched below; roughly 3.4% of the tested compounds scored in any of these assays.
SMILES,PolyA inhibitor,AHR act,APOBEC3G inh,Arr AP2 block,A3A deaminase,UCH37 DUB inh,A3G conf,UDG A3G counter
CC(Sc1ccc2nnc(-c3ccc(F)cc3)n2n1)C(=O)O (stereo unspecified),0,0,42,0,0,0,52,0
COc1ccc(OC)c(C(C(=O)NC2CCCCC2)N(C(=O)c2snc(C(N)=O)c2N)c2ccccc2OC)c1 (stereo unspecified),0,0,0,0,0,-,-,-
Cn1ncc(Br)c1C(=O)NC1CCCCC1,0,0,0,0,0,0,-,-
Cc1cc(C)n(CCc2nc(-c3cc4ccccc4o3)cs2)n1,0,0,0,0,0,-,-,-
CCOC(=O)C1=C(COC(=O)/C=C/c2ccccc2F)NC(=O)NC1C (stereo unspecified),0,0,0,0,0,-,-,-
CC1(C)Cc2c(c(N3CCOCC3)nc3sc(C(=O)N4CCCCC4)c(N)c23)CO1,0,0,46.8,0,0,0,28.4,0
CC(C)C(=O)Nc1cccc(-c2cnc3ccccc3n2)c1,0,0,0,0,0,0,-,-
O=C(Nc1ccc(Cl)cc1Cl)c1cccc(N2C(=O)C=CC2=O)c1,0,0,53,0,0,0,59,0
COc1cccc2c(C)nc(Nc3nc(CSc4nnc(C)s4)cc(=O)[nH]3)nc12,0,0,41.1,0,0,0,0,-
CCn1ncc(/C=N\NC(=O)c2ccc3c(c2)c(C)c(C)n3Cc2ccccc2)c1C,0,0,70,0,0,-,0,0
NC(=S)N=Nc1ccc(NN=C(N)N)cc1,0,0,45,0,0,0,46,-
O=[N+]([O-])c1ccccc1/C=N/n1c(-c2ccccc2)n[nH]c1=S,0,0,51.3,0,0,-,80.6,0
NC(=NO)c1nc(N2CCCC2)nc(N(c2ccccc2)c2ccccc2)n1,-,-,-,-,-,0,-,-
CN(C)c1ccc(C=NNC(=O)CN2CCN(c3ccc(F)cc3)CC2)cc1,-,-,-,-,-,0,-,-
O=C(Cc1coc2ccc3ccccc3c12)NCc1ccccc1,0,0,0,0,0,0,-,-
Cc1cc(C)nc(SCC(=O)NN=C/C(Br)=C/c2ccccc2)n1,-,-,-,-,-,0,-,-
CC(=O)Nc1ccc(C(C)=NNC(=O)c2ccc(CN3CCOCC3)cc2)cc1,-,-,-,-,-,0,-,-
O=C(O)c1ccccc1NS(=O)(=O)c1cccc(-n2sc3ccccc3c2=O)c1,0,0,78.1,0,0,0,87.2,0
Cc1ccc(-c2csc(NC(=O)C3CSC4(C)CCC(=O)N34)n2)cc1 (stereo unspecified),0,0,0,0,0,-,-,-
O=C(Nc1nnc(COc2ccc(Cl)cc2)s1)c1ccco1,0,0,71.0,0,0,0,43.3,0
Cc1cc(=O)oc2cc(NC(=O)C3CCCC3)ccc12,0,0,56.8,0,0,0,0,0
CCOC(=O)c1cc(-c2ccccc2)sc1NC(=O)c1ccc(OC)c(OC)c1,0,0,56.9,0,0,0,47.1,0
CCN(CC)S(=O)(=O)c1ccc2c(c1)nc(SCC(=O)N1CCOCC1)n2-c1ccccc1OC,0,0,44,0,0,0,0,-
CC(C)OC(=O)CSc1nnc(-c2ccc(C(C)(C)C)cc2)n1N,0,0,42.1,0,0,0,0,-
Cc1ccc(N=c2ssnc2Cl)cc1,0,0,73.3,0,0,0,75.3,0
SMILES,PolyA inhibitor,AHR act,APOBEC3G inh,Arr AP2 block,A3A deaminase,UCH37 DUB inh,A3G conf,UDG A3G counter
Cn1c(-c2cc(Br)ccc2O)n[nH]c1=S,0,0,48.4,0,0,0,83.2,0
COc1ccc(-c2nc3ccccc3c(=O)n2NC(=S)N(C)C)cc1,0,0,52,0,0,0,64,0
Cc1cc(=O)c2ccccc2n1CC(=O)NCc1ccccc1,0,0,0,0,0,0,-,-
Cc1ccc(Oc2ccc(/C=N/O)cn2)cc1,0,0,61,0,0,-,0,0
Cc1cc(Cl)ccc1N=c1ssnc1Cl,0,0,61.4,0,0,0,62.4,0
COc1ccccc1C(=O)NN=Cc1ccc(Cl)s1,-,-,-,-,-,0,-,-
CCOc1cc2[nH]c(=S)n(CCCOC)c(=O)c2cc1OCC,0,0,0,0,0,0,-,-
CCCC(=O)Nc1cc(-c2nc3ncccc3o2)ccc1C,0,0,0,0,0,0,-,-
Cc1ccc(C2(C)NC(=O)N(CC(=O)Nc3nc(-c4ccccn4)cs3)C2=O)cc1 (stereo unspecified),0,0,56,0,0,0,67,0
Cc1cc(=O)n2[nH]c(-c3ccsc3-n3c(C)ccc3C)cc2n1,0,0,42.9,0,0,0,43.5,0
CCOC(=O)C1=C(COC(=O)CSc2ccc(Br)cc2)NC(=O)NC1C (stereo unspecified),?,0,0,0,0,0,-,-
COC(=O)C(C)NC(=S)N1CCN(c2c(F)cc3c(=O)c(C(=O)O)cn(C4CC4)c3c2OC)CC1C (stereo unspecified),0,0,0,0,0,0,-,-
O=C(NC1CCCCCC1)c1ccc[nH]c1=S,0,0,54.7,0,0,0,65.6,0
N#CC1=C2SCN(c3ccccc3)CN2C(=O)CC1c1c(Cl)cccc1Cl (stereo unspecified),0,0,58.8,0,0,0,65.4,0
CCN(CC)CCn1c2ccccc2c2n[nH]c(=S)nc21,0,0,58,0,0,0,78,0
Cc1cc(-c2n[nH]c(=S)n2/N=C/c2cccs2)n[nH]1,0,0,60.2,0,0,-,91.8,0
Cc1ccc(-n2nc(CC#N)c(C#N)c2N)cc1,0,0,0,0,0,0,-,-
Fc1ccccc1NC(=S)NN=Cc1ccccc1Br,-,-,-,-,-,0,-,-
O=[N+]([O-])c1ccccc1-c1cc(-c2ccccc2O)n[nH]1,0,0,0,0,0,0,-,-
CC(CC(=O)Nc1cccc(C(F)(F)F)c1)=NNC(=O)C(=O)NCC(C)C,-,-,-,-,-,0,-,-
CCc1cc2c(nc1CC)CCN(CCC(C)=NOC[C@H]1O[C@H](c3ccccc3)C=C[C@@H]1Oc1ccc(OC)cc1)C2,-,-,-,-,-,0,-,-
S=c1[nH]nc(-c2cc(-c3ccccc3)n[nH]2)n1/N=C/c1cccc(Cl)c1,0,0,52.9,0,0,-,0,0
CC(C)(C)n1nnnc1C(c1cccnc1)N(Cc1ccccc1)Cc1ccco1 (stereo unspecified),0,0,41,0,0,0,0,-
Cc1c(Cl)c([N+](=O)[O-])nn1CC(=O)NCC(C)C,0,0,48.0,0,0,0,0,0
CCN(CC)c1ccc(C=NN2CC(=O)NC2=S)cc1,-,-,-,-,-,0,-,-
Cc1ccc(C)c(N/C(N)=N/c2nc(C)cc(C)n2)c1,0,0,0,0,0,0,-,-
COc1cccc(C=Nn2c(=S)n(C)c3cc(C)c(C)cc32)c1OC,-,-,-,-,-,0,-,-
